Activity calls are given as the source filed them. The rule behind the calls is not given here.
Key:
[1] = Cmax in rat at 10 mg/kg, po administered via gavage by LC-MS/MS analysis; format: ADME, organism-based; parameters: dose 10 mg/kg, route oral; details: in vivo
Method in brief: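 Rats were dosed IV as a solution in 75% PEG300:25% D5W, or orally as a suspension in 0.5% methylcellulose, 0.5% Tween80 and 99% water.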

[2] = system: Rattus norvegicus; test: In vivo agonist activity at FXR in Sprague-Dawley rat assessed as induction of SHP mRNA level in liver at 0.01 mg/kg, po qd for 14 days measured 7 hrs post last dose on day 14 by qPCR analysis; format: functional, organism-based
[3] = system: Rattus norvegicus; test: In vivo agonist activity at FXR in Sprague-Dawley rat assessed as induction of SHP mRNA level in liver at 0.3 mg/kg, po qd for 14 days measured 7 hrs post last dose on day 14 by qPCR analysis; format: functional, organism-based
[4] = system: Rattus norvegicus; test: In vivo agonist activity at FXR in Sprague-Dawley rat assessed as induction of BSEP mRNA level in liver at >0.1 mg/kg, po qd for 14 days measured 7 hrs post last dose on day 14 by qPCR analysis; format: functional, organism-based
[5] = system: Rattus norvegicus; test: In vivo agonist activity at FXR in po dosed Sprague-Dawley rat assessed as induction of SHP mRNA level in liver administered once daily for 14 days measured 7 hrs post last dose on day 14 by qPCR analysis; format: functional
[6] = system: Rattus norvegicus; test: In vivo agonist activity at FXR in po dosed Sprague-Dawley rat assessed as induction of FGF15 mRNA level in ileum administered once daily for 14 days measured 7 hrs post last dose on day 14 by qPCR analysis; format: functional
[7] = system: Rattus norvegicus; test: In vivo agonist activity at FXR in po dosed Sprague-Dawley rat assessed as induction of FGF15 protein level in plasma administered once daily for 14 days measured 24 hrs post last dose on day 14; format: functional, organism-based
[8] = Drug uptake in Sprague-Dawley rat plasma at 0.1 mg/kg, po qd administered via gavage measured 7 hrs post last dose on day 14 by LC-MS/MS analysis; format: ADME, organism-based
[9] = Drug uptake in Sprague-Dawley rat liver at 0.03 mg/kg, po qd administered via gavage measured 7 hrs post last dose on day 14 by LC-MS/MS analysis; format: ADME, organism-based; details: read-out: Drug uptake
Method in brief: (§1)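 Drug concentration in liver was quantified from tissue homogenates, so these are total levels. Unbound liver concentration was not determined.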

[10] = Drug uptake in Sprague-Dawley rat plasma at 0.03 mg/kg, po qd administered via gavage measured 7 hrs post last dose on day 14 by LC-MS/MS analysis; format: ADME, organism-based
[11] = Drug uptake in Sprague-Dawley rat plasma at 0.003 mg/kg, po qd administered via gavage measured 7 hrs post last dose on day 14 by LC-MS/MS analysis; format: ADME, organism-based
[12] = Drug uptake in Sprague-Dawley rat liver at 0.003 mg/kg, po qd administered via gavage measured 1 hr post last dose on day 14 by LC-MS/MS analysis; format: ADME, organism-based; details: read-out: Drug uptake; method in brief: as §1
[13] = Drug uptake in Sprague-Dawley rat plasma at 0.003 mg/kg, po qd administered via gavage measured 1 hr post last dose on day 14 by LC-MS/MS analysis; format: ADME, organism-based
[14] = system: Rattus norvegicus; test: Dose normalized AUC (0 to 24 hrs) in Sprague-Dawley rat at 3 mg/kg, po qd administered via gavage measured on day 11 by LC-MS/MS analysis; format: ADME, organism-based; details: in vivo
[15] = system: Rattus norvegicus; test: Dose normalized AUC (0 to 24 hrs) in Sprague-Dawley rat at 3 mg/kg, po qd administered via gavage measured on day 1 by LC-MS/MS analysis; format: ADME, organism-based; details: in vivo
[16] = system: Rattus norvegicus; test: Dose normalized AUC (0 to 24 hrs) in Sprague-Dawley rat at 0.1 mg/kg, po qd administered via gavage measured on day 11 by LC-MS/MS analysis; format: ADME, organism-based; details: in vivo
[17] = system: Rattus norvegicus; test: Dose normalized AUC (0 to 24 hrs) in Sprague-Dawley rat at 0.1 mg/kg, po qd administered via gavage measured on day 1 by LC-MS/MS analysis; format: ADME, organism-based; details: in vivo
[18] = system: Rattus norvegicus; test: Dose normalized AUC (0 to 24 hrs) in Sprague-Dawley rat at 0.003 mg/kg, po qd administered via gavage measured on day 11 by LC-MS/MS analysis; format: ADME, organism-based; details: in vivo
[19] = system: Rattus norvegicus; test: Dose normalized AUC (0 to 24 hrs) in Sprague-Dawley rat at 0.003 mg/kg, po qd administered via gavage measured on day 1 by LC-MS/MS analysis; format: ADME, organism-based; details: in vivo
[20] = AUC (0 to 24 hrs) in Sprague-Dawley rat at 3 mg/kg, po qd administered via gavage measured on day 11 by LC-MS/MS analysis; format: ADME, organism-based; parameters: dose 3 mg/kg, time < 24 hr, route oral; details: in vivo
[21] = AUC (0 to 24 hrs) in Sprague-Dawley rat at 1 mg/kg, po qd administered via gavage measured on day 1 by LC-MS/MS analysis; format: ADME, organism-based; parameters: dose 1 mg/kg, time < 24 hr, route oral; details: in vivo
[22] = AUC (0 to 24 hrs) in Sprague-Dawley rat at 0.1 mg/kg, po qd administered via gavage measured on day 1 by LC-MS/MS analysis; format: ADME, organism-based; parameters: time < 24 hr, dose 0.1 mg/kg, route oral; details: in vivo
[23] = Cmax in Sprague-Dawley rat at 3 mg/kg, po qd administered via gavage measured on day 1 by LC-MS/MS analysis; format: ADME, organism-based; parameters: dose 3 mg/kg, route oral; details: in vivo
[24] = Cmax in Sprague-Dawley rat at 0.1 mg/kg, po qd administered via gavage measured on day 11 by LC-MS/MS analysis; format: ADME, organism-based; parameters: dose 0.1 mg/kg, route oral; details: in vivo
[25] = Cmax in Sprague-Dawley rat at 0.003 mg/kg, po qd administered via gavage measured on day 1 by LC-MS/MS analysis; format: ADME, organism-based; parameters: dose 0.003 mg/kg, route oral; details: in vivo
[26] = Volume of distribution at steady state in dog at 0.5 mg/kg, iv or 2 mg/kg, po administered via gavage by LC-MS/MS analysis; format: ADME, organism-based, Canis lupus familiaris; details: in vivo, read-out: Vdss
Method in brief: (§2)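 IV dosing used a solution in 75% PEG300:25% D5W for mouse and rat, and a solution in 20% PEG300, 5% solutol, 75% carbonate buffer pH 8 for dog. PO dosing used a suspension in 0.5% methylcellulose, 0.5% Tween80, 99% water for all three species.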

[27] = Half life in rat at 3 mg/kg, iv by LC-MS/MS analysis; format: ADME, organism-based; details: in vivo
Method in brief: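 Single IV dose given as a solution. Mouse and rat received it in 75% PEG300:25% D5W. Dog received it in 20% PEG300, 5% solutol and 75% carbonate buffer pH = 8. Plasma was sampled for PK parameters.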

[28] = AUC in dog at 2 mg/kg, po administered via gavage by LC-MS/MS analysis; format: ADME, organism-based, Canis lupus familiaris; details: in vivo
Method in brief: (§3)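 Single oral dose given as a suspension in 0.5% methylcellulose, 0.5% Tween80 and 99% water. Doses were 10 mg/kg in mouse, 1 mg/kg in rat and 2 mg/kg in dog.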

[29] = system: Rattus norvegicus; test: In vivo agonist activity at FXR in po dosed Sprague-Dawley rat assessed as induction of SHP mRNA level in ileum administered as single dose measured 7 hrs post dose by qPCR analysis; format: functional, organism-based
[30] = Drug uptake in Sprague-Dawley rat liver at 1 mg/kg, po qd administered via gavage measured 7 hrs post last dose on day 14 by LC-MS/MS analysis; format: ADME, organism-based; details: read-out: Drug uptake; method in brief: as §1
[31] = Cmax in rat at 1 mg/kg, po administered via gavage by LC-MS/MS analysis; format: ADME, organism-based; parameters: dose 1 mg/kg, route oral; details: in vivo; method in brief: as §3
[32] = Oral bioavailability in rat at 1 mg/kg administered via gavage by LC-MS/MS analysis; format: ADME, organism-based; details: in vivo; method in brief: as §2

SMILES: O=C(O)c1cc(F)c2nc(N3C4CCC3CC(OCc3c(-c5ccccc5OC(F)(F)F)noc3C3CC3)C4)sc2c1 (configuration not stated)
- Cmax [1]: 2280 nM
- Activity [2]: Active
- Activity [3]: Active
- Activity [4]: Active
- ED50 [5]: 0.02 mg/kg
- ED50 [6]: 0.05 mg/kg
- Activity [7]: inactive
- concentration at 7 h [8]: 4.89 nM
- concentration at 7 h [9]: 9.74 nM
- concentration at 7 h [10]: 1.16 nM
- concentration at 7 h [11]: 0.12 nM
- concentration at 1 h [12]: 2.92 nM
- concentration at 1 h [13]: 0.2 nM
- AUC/dose [14]: 563 nM·h
- AUC/dose [15]: 448 nM·h
- AUC/dose [16]: 796 nM·h
- AUC/dose [17]: 410 nM·h
- AUC/dose [18]: 756 nM·h
- AUC/dose [19]: 668 nM·h
- AUC at 24 h [20]: 1.69 µM·h
- AUC(0-t) at 24 h [21]: 0.461 µM·h
- AUC(0-t) at 24 h [22]: 0.041 µM·h
- Cmax [23]: 172 nM
- Cmax [24]: 7.1 nM
- Cmax [25]: 0.15 nM
- Vd [26]: 0.46 L/kg
- half-life [27]: 222 min
- AUC [28]: 3.66 µM·h
- Activity [29]: Dose-dependent effect
- concentration at 7 h [30]: 230 nM
- Cmax [31]: 53 nM
- bioavailability [32]: 10%
